Laboratory results published in ChEMBL document CHEMBL3612038, “N-Alkyl/aryl-4-(3-substituted-3-phenylpropyl)piperazine-1-carbothioamide as dual-action vaginal microbicides with reverse transcriptase inhibition” (Eur J Med Chem, 2015).
≈ marks a conversion by molar mass, not a printed value.

What was measured:
[1] = Spermicidal activity in liquefied human semen assessed as reduction in motile spermatozoa incubated at 37 degC for 30 mins; type: functional, Sperm; conditions: for minimal effective concentration: Homo sapiens, Sperm, Semen, 0.5 h, read-out: MEC
In short: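 Compounds dissolved in minimal DMSO, diluted with 0.85% saline to 1.0% test solution; liquefied human semen mixed 1:5 with test solution, vortexed 10 s; motile sperm scored by phase-contrast microscopy over 60 s in five fields. MEC = lowest concentration immobilizing 100% of sperm, still immotile after dilution with nutrient medium.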

Trichomonas vaginalis [2] = assay: Anti-trichomonas activity against MTZ-resistant Trichomonas vaginalis incubated for 3 to 48 hrs by trypan blue exclusion assay; type: functional
In short: (§1)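 Trichomonas vaginalis trophozoites (5 × 10^4/L as printed) in TYM medium; DMSO stocks (100.0 mg/mL) serially diluted in TYM to 0.1 mg/mL, DMSO/TYM vehicle controls. Anaerobic incubation at 37 °C; viability checked 3–48 h by microscopy (200×) with trypan blue exclusion. MIC = lowest concentration killing all cells within 48 h.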

Cryptococcus neoformans = assay: Antifungal activity against Cryptococcus neoformans incubated for 48 hrs by broth micro-dilution method; type: functional
In short: (§2)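 Broth microdilution per NCCLS guidelines in RPMI 1640 buffered with MOPS; starting inoculum 1–5 × 10^3 CFU/mL; plates incubated at 35 °C, MIC read after 48 h.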

[3] = test system: Trichophyton mentagrophytes; assay: Antifungal activity against Trichophyton mentagrophytes incubated for 48 hrs by broth micro-dilution method; type: functional; in short: as §2
[4] = target: Human immunodeficiency virus type 1 reverse transcriptase (Human immunodeficiency virus 1) (UniProt Q72547); assay: Inhibition of HIV1 reverse transcriptase at 100 ug/ml incubated for 1 hr by ELISA method
In short: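 Non-radioactive colorimetric ELISA: template/primer with dNTPs plus HIV-1 RT in lysis buffer ± compound (100 µg/mL), 1 h at 37 °C; RT-free buffer as negative control, nevirapine as positive control. Product captured on streptavidin plate 1 h at 37 °C, detected with anti-DIG-POD and ABTS, OD 405 nm.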

Candida albicans = assay: Antifungal activity against Candida albicans incubated for 48 hrs by broth micro-dilution method; type: functional; in short: as §2
Candida parapsilosis = assay: Antifungal activity against Candida parapsilosis ATCC 22019 incubated for 48 hrs by broth micro-dilution method; type: functional; conditions: Lodderomyces parapsilosis, ATCC 22019, 48 h; in short: as §2
Aspergillus fumigatus = assay: Antifungal activity against Aspergillus fumigatus incubated for 48 hrs by broth micro-dilution method; type: functional; in short: as §2
Sporothrix schenckii = assay: Antifungal activity against Sporothrix schenckii incubated for 48 hrs by broth micro-dilution method; type: functional; in short: as §2
Trichomonas vaginalis [5] = assay: Anti-trichomonas activity against MTZ-susceptible Trichomonas vaginalis incubated for 3 to 48 hrs by trypan blue exclusion assay; type: functional; in short: as §1
[6] = Effect on Lactobacillus jensenii ATCC 25258 62G assessed as effect on microbial proliferation at 200 ug/ml incubated for 24 hrs
In short: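 L. jensenii ATCC 25258 (strain 62G) in 6% Rogosa SL broth with 0.132% acetic acid; serial compound dilutions or vehicle in triplicate, ~1000 CFU per well, 24 h at 37 °C, humidified 5% CO2; growth read as OD610, expressed relative to control = 100.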

Trichomonas vaginalis [7] = assay: Resistance index, ratio of MIC for MTZ-resistant Trichomonas vaginalis to MIC for MTZ-susceptible Trichomonas vaginalis; type: functional
HeLa = assay: Cytotoxicity against human HeLa cells assessed as reduction in cell viability at 200 ug/ml incubated for 24 hrs by MTT assay; type: cell-based
In short: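 HeLa cells seeded at 5 × 10^4 per well, exposed 24 h to compound dilutions in culture medium or vehicle control; MTT (5 mg/mL in pH 7.4 buffer) added, formazan dissolved in DMSO, absorbance read at 540 nm.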

## FC(F)(F)c1ccc(OC(CCN2CCN(C(=S)NC3CCCCC3)CC2)c2ccccc2)cc1 (centres undefined)
[1]
  MEC: >1%
  minimal effective concentration: > 19800 µM
Trichomonas vaginalis [2]
  MIC: 495 µM (≈ 250 µg/mL)
Cryptococcus neoformans
  MIC: > 81.2 µM
[3]
  MIC: > 81.2 µM
[4]
  inhibition: 24.3%
Candida albicans
  MIC: > 81.2 µM
Candida parapsilosis
  MIC: > 81.2 µM
Aspergillus fumigatus
  MIC: > 81.2 µM
Sporothrix schenckii
  MIC: > 81.2 µM
Trichomonas vaginalis [5]
  MIC: 64.3 µM (≈ 32.5 µg/mL)
[6]
  Activity: Non-toxic
Trichomonas vaginalis [7]
  Ratio: 2
HeLa
  Activity: Non-toxic

## FC(F)(F)c1ccc(OC(CCN2CCN(C(=S)Nc3ccccc3)CC2)c2ccccc2)cc1 (centres undefined)
[1]
  MEC: 0.05%
  minimal effective concentration: 1000 µM
Cryptococcus neoformans
  MIC: > 81.2 µM
[3]
  MIC: > 81.2 µM
[4]
  inhibition: 21.1%
Candida albicans
  MIC: > 81.2 µM
Candida parapsilosis
  MIC: > 81.2 µM
Aspergillus fumigatus
  MIC: > 81.2 µM
Sporothrix schenckii
  MIC: > 81.2 µM
Trichomonas vaginalis [5]
  MIC: 50.1 µM (≈ 25 µg/mL)
[6]
  Activity: Non-toxic
Trichomonas vaginalis [7]
  Ratio: 2
HeLa
  Activity: Non-toxic

## CCCCNC(=S)N1CCN(CCC(Oc2ccc(C(F)(F)F)cc2)c2ccccc2)CC1 (centres undefined)
[1]
  MEC: >1%
  minimal effective concentration: > 20900 µM
Trichomonas vaginalis [2]
  MIC: 261 µM (≈ 125 µg/mL)
Cryptococcus neoformans
  MIC: > 81.2 µM
[3]
  MIC: > 81.2 µM
[4]
  inhibition: 59.6%
Candida albicans
  MIC: > 81.2 µM
Candida parapsilosis
  MIC: > 81.2 µM
Aspergillus fumigatus
  MIC: > 81.2 µM
Sporothrix schenckii
  MIC: > 81.2 µM
Trichomonas vaginalis [5]
  MIC: 130 µM (≈ 62.6 µg/mL)
[6]
  Activity: Non-toxic
Trichomonas vaginalis [7]
  Ratio: 2
HeLa
  Activity: Non-toxic

## O=C(CCN1CCN(C(=S)NCc2ccccc2)CC1)c1ccccc1
[1]
  MEC: 0.1%
  minimal effective concentration: 2720 µM
Trichomonas vaginalis [2]
  MIC: 341 µM (≈ 125 µg/mL)
Cryptococcus neoformans
  MIC: 8.47 µM (≈ 3.11 µg/mL)
[3]
  MIC: 4.22 µM (≈ 1.55 µg/mL)
[4]
  inhibition: 58.3%
Candida albicans
  MIC: 67.9 µM (≈ 25 µg/mL)
Candida parapsilosis
  MIC: > 81.2 µM
Aspergillus fumigatus
  MIC: > 81.2 µM
Sporothrix schenckii
  MIC: > 81.2 µM
Trichomonas vaginalis [5]
  MIC: 85.1 µM (≈ 31.3 µg/mL)
[6]
  Activity: Non-toxic
Trichomonas vaginalis [7]
  Ratio: 2
HeLa
  Activity: Non-toxic

## FC(F)(F)c1ccc(OC(CCN2CCN(C(=S)NCc3ccccc3)CC2)c2ccccc2)cc1 (centres undefined)
[1]
  MEC: >1%
  minimal effective concentration: > 19500 µM
Trichomonas vaginalis [2]
  MIC: 243 µM (≈ 125 µg/mL)
Cryptococcus neoformans
  MIC: 12.1 µM (≈ 6.21 µg/mL)
[3]
  MIC: 6.07 µM (≈ 3.12 µg/mL)
[4]
  inhibition: 51%
Candida albicans
  MIC: > 81.2 µM
Candida parapsilosis
  MIC: > 81.2 µM
Aspergillus fumigatus
  MIC: > 81.2 µM
Sporothrix schenckii
  MIC: > 81.2 µM
Trichomonas vaginalis [5]
  MIC: 60.9 µM (≈ 31.3 µg/mL)
[6]
  Activity: Non-toxic
Trichomonas vaginalis [7]
  Ratio: 2
HeLa
  Activity: Non-toxic

## O=C(CCN1CCN(C(=S)NC2CCCCC2)CC1)c1ccccc1
[1]
  MEC: 0.05%
  minimal effective concentration: 1390 µM
Trichomonas vaginalis [2]
  MIC: 175 µM (≈ 62.8 µg/mL)
Cryptococcus neoformans
  MIC: 8.6 µM (≈ 3.09 µg/mL)
[3]
  MIC: 4.33 µM (≈ 1.56 µg/mL)
[4]
  inhibition: 47.7%
Candida albicans
  MIC: 34.7 µM (≈ 12.5 µg/mL)
Candida parapsilosis
  MIC: > 81.2 µM
Aspergillus fumigatus
  MIC: > 81.2 µM
Sporothrix schenckii
  MIC: > 81.2 µM
Trichomonas vaginalis [5]
  MIC: 43.3 µM (≈ 15.6 µg/mL)
[6]
  Activity: Non-toxic
Trichomonas vaginalis [7]
  Ratio: 2
HeLa
  Activity: Non-toxic

## OC(CCN1CCN(C(=S)Nc2ccccc2)CC1)c1ccccc1 (centres undefined)
[1]
  MEC: 0.1%
  minimal effective concentration: 2820 µM
Trichomonas vaginalis [2]
  MIC: 352 µM (≈ 125 µg/mL)
Cryptococcus neoformans
  MIC: > 81.2 µM
[3]
  MIC: > 81.2 µM
Candida albicans
  MIC: > 81.2 µM
Candida parapsilosis
  MIC: > 81.2 µM
Aspergillus fumigatus
  MIC: > 81.2 µM
Sporothrix schenckii
  MIC: > 81.2 µM
[6]
  Activity: Non-toxic
Trichomonas vaginalis [7]
  Ratio: 2
HeLa
  Activity: Non-toxic

## OC(CCN1CCN(C(=S)NCc2ccccc2)CC1)c1ccccc1 (centres undefined)
[1]
  MEC: 0.05%
  minimal effective concentration: 1350 µM
Trichomonas vaginalis [2]
  MIC: 339 µM (≈ 125 µg/mL)
Cryptococcus neoformans
  MIC: > 81.2 µM
[3]
  MIC: > 81.2 µM
[4]
  inhibition: 47.2%
Candida albicans
  MIC: > 81.2 µM
Candida parapsilosis
  MIC: > 81.2 µM
Aspergillus fumigatus
  MIC: > 81.2 µM
Sporothrix schenckii
  MIC: > 81.2 µM
Trichomonas vaginalis [5]
  MIC: 169 µM (≈ 62.6 µg/mL)
[6]
  Activity: Non-toxic
Trichomonas vaginalis [7]
  Ratio: 2
HeLa
  Activity: Non-toxic
